ChEMBL document CHEMBL3085721, “Nonhydrolyzable ATP analogues as selective inhibitors of human NPP1: a combined computational/experimental study” (J Med Chem, 2013)
Active and inactive are the calls of the source. The calls are words filed in the database; no cut-off is given here.

Assays:
Format in all cases: cell-based
[1] = biological target: T1, Ectonucleotide pyrophosphatase/phosphodiesterase family member 3 (Homo sapiens) (UniProt O14638); test: Inhibition of NPP3 in human HTB-85 cells assessed as production of p-nitrophenol using pnp-TMP at 100 uM measured after 20 mins by spectrophotometry
T1 sequence (whole entry): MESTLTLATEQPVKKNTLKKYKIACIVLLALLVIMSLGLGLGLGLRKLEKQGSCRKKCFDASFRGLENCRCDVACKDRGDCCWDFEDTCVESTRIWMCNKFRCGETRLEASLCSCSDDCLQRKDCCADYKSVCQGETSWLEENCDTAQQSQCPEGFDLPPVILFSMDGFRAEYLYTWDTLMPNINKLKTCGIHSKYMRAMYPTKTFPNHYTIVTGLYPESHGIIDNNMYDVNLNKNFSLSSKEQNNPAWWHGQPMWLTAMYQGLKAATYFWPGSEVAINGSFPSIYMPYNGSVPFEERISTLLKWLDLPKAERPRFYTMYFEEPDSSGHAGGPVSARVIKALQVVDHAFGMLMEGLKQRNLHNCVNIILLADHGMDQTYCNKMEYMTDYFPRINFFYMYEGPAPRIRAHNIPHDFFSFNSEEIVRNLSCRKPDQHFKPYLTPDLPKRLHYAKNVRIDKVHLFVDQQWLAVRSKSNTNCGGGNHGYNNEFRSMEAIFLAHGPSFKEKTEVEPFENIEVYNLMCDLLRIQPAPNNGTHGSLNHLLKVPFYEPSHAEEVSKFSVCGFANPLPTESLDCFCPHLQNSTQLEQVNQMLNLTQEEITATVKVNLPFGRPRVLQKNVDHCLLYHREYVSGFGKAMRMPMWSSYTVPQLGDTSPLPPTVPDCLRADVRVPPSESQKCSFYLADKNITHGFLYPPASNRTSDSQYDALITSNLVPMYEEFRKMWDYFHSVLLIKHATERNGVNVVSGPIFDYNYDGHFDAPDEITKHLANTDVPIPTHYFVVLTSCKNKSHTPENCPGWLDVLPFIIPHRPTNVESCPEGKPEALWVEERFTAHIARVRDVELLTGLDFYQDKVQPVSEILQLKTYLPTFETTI
How it was run: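 Intact osteocarcinoma HTB85 (SaOS-2) cells in 24-well plates, 0.5 mL incubation mixture, analogue and pnp-TMP each at 100 μM. After 20 min an aliquot was read for p-nitrophenol at 410 nm. Substrate alone set as 100%. Mean ± SD of three experiments in triplicate.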

[2] = biological target: T2, Ectonucleotide pyrophosphatase/phosphodiesterase family member 1 (Homo sapiens) (UniProt P22413); test: Competitive inhibition of human NPP1 expressed in COS7 cells assessed as production of p-nitrophenol using pnp-TMP as the substrate preincubated at 25 to 100 uM for 3 mins before substrate addition measured after 15 mins by Dixon/Cornish Bowden method; details: COS-7
T2 sequence (whole entry): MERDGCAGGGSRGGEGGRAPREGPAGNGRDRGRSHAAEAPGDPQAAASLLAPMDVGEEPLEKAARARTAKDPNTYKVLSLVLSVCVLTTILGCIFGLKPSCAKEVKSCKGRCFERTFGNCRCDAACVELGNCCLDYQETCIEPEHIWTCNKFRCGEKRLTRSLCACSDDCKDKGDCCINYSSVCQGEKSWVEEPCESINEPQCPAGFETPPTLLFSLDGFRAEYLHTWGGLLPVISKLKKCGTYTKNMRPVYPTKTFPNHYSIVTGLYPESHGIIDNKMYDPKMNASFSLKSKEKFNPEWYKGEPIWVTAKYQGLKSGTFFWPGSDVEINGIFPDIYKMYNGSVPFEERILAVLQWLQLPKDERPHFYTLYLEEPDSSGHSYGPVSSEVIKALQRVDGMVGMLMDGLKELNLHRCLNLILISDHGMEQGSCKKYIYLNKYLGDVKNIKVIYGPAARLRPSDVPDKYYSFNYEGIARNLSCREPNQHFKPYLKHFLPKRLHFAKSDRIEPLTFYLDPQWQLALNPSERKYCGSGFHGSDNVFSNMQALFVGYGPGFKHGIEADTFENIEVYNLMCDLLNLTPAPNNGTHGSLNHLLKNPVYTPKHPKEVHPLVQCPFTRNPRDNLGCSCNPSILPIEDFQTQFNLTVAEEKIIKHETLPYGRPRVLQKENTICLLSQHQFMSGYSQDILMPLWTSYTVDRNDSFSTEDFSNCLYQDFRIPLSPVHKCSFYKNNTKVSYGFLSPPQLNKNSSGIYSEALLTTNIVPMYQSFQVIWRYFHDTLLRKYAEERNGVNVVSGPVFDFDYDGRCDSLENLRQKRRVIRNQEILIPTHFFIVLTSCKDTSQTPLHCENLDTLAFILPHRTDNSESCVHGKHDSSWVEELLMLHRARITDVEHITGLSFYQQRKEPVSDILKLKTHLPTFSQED
How it was run: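 Crude protein extract from COS-7 cells transiently transfected with human NPP1 (sonicated, debris cleared at 300g), preincubated 3 min at 37 °C with inhibitor (0, 25, 50, 100 μM) in 1 mM CaCl2, 140 mM NaCl, 5 mM KCl, 50 mM Tris pH 8.5. pnp-TMP (25, 50, 100 μM) added; p-nitrophenol read at 410 nm after 15 min. Ki,app and inhibition type from Dixon and Cornish-Bowden plots, three independent experiments.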

[3] = biological target: T2, Ectonucleotide pyrophosphatase/phosphodiesterase family member 1 (Homo sapiens); test: Inhibition of human NPP1 expressed in COS7 cells assessed as production of p-nitrophenol using pnp-TMP as the substrate preincubated at 100 uM for 3 mins before substrate addition measured after 15 mins […]; details: COS-7
How it was run: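 Crude extracts of COS-7 cells transiently transfected with human NPP1 or NPP3, preincubated 3 min at 37 °C in 1 mM CaCl2, 140 mM NaCl, 5 mM KCl, 50 mM Tris pH 8.5 with analogue at 100 μM. Reaction started with 100 μM pnp-TMP; p-nitrophenol at 410 nm after 15 min. Activity without analogue set as 100%. Mean ± SD of 3−6 experiments in triplicate.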

inhibition [1]	inhibition [2]	inhibition [3]	SMILES
90%	Active	90%	B[P@@](=O)(OC[C@H]1O[C@@H](n2cnc3c(N)ncnc32)[C@H](O)[C@@H]1O)OP(=O)(O)CP(=O)(O)O
41%	Active	80%	B[P@](=O)(OC[C@H]1O[C@@H](n2cnc3c(N)ncnc32)[C@H](O)[C@@H]1O)OP(=O)(O)CP(=O)(O)O

The next lines start with the molecule.

SMILES	inhibition [1]	inhibition [2]	inhibition [3]
B[P@](=O)(OC[C@H]1O[C@@H](n2cnc3c(N)nc(SC)nc32)[C@H](O)[C@@H]1O)OP(=O)(O)CP(=O)(O)O	90%	Active	80%
B[P@@](=O)(OC[C@H]1O[C@@H](n2cnc3c(N)nc(SC)nc32)[C@H](O)[C@@H]1O)OP(=O)(O)C(F)(F)P(=O)(O)O			90%
CSc1nc(N)c2ncn([C@@H]3O[C@H](COP(=O)(O)C(F)(F)P(=O)(O)O)[C@@H](O)[C@H]3O)c2n1	41%	Active	90%
